The inhibition is the percentage by which the read-out fell short of the control. Usually IC50 stands for the midpoint of a concentration-inhibition curve. High values mean lower potency, low ones higher potency.

Results on 13 compounds are retold here after ChEMBL document CHEMBL1128218, “New alpha-thiol dipeptide dual inhibitors of angiotensin-I converting enzyme and neutral endopeptidase EC 3.4.24.11” (J Med Chem, 1995).

For test [1], the target named is T1, Angiotensin-converting enzyme (Rattus norvegicus) (UniProt P47820).
T1 sequence (whole entry): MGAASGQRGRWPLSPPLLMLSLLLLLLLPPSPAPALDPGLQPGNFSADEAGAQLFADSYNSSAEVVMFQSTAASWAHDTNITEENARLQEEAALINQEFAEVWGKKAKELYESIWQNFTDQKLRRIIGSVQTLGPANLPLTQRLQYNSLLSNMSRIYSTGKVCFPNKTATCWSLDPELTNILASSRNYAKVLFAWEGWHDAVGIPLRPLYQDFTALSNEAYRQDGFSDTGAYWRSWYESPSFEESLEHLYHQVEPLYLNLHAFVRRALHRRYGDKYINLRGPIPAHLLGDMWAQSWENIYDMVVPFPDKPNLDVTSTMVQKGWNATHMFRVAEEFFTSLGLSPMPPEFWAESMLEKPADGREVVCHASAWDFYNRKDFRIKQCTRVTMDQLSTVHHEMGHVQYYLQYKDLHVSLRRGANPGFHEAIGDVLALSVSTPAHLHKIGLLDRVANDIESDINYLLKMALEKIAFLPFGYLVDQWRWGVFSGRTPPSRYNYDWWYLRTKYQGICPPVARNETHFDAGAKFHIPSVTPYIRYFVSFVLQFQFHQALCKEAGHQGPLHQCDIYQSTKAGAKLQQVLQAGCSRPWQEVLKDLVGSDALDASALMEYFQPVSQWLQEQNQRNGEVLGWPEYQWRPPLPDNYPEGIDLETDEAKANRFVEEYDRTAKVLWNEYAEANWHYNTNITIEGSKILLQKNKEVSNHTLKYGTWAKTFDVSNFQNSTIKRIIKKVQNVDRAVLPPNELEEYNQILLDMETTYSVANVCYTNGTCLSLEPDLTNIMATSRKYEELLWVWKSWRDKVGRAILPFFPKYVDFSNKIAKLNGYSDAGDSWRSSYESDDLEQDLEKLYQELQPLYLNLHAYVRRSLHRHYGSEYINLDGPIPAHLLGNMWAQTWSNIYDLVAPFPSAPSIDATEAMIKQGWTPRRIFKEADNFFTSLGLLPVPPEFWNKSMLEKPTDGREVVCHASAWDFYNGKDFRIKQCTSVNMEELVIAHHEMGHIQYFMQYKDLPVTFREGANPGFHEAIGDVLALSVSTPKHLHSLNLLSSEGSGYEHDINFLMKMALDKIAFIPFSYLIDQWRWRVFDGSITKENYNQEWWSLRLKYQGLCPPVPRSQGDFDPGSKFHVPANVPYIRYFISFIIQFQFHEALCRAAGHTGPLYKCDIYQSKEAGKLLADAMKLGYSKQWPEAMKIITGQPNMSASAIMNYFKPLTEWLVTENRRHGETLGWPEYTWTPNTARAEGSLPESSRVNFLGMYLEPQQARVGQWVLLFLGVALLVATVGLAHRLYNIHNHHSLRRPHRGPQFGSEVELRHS
The test is described as follows: Evaluation of plasma inhibition of Angiotensin I converting enzyme activity in conscious rat 2 hours after intravenous administration at a dose of 10 mg/kg. The format is functional, organism-based. Details: dose 10 mg/kg. The essentials: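 Male conscious normotensive Sprague-Dawley rats (275-390 g) fitted the day before with femoral arterial and venous catheters under methohexital anesthesia. Three angiotensin-I challenges (300 ng/kg iv) given as baseline. Compound given iv, ia or po (12.3 mg/kg po dose in 3% cornstarch at 1 mg/mL), then AI challenges repeated at set times. Pressor response compared with the mean baseline response and expressed as % inhibition.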

Test [2] has as its target T2, Angiotensin-converting enzyme (Oryctolagus cuniculus, UniProt P12822).
T2 sequence (P12822 whole entry): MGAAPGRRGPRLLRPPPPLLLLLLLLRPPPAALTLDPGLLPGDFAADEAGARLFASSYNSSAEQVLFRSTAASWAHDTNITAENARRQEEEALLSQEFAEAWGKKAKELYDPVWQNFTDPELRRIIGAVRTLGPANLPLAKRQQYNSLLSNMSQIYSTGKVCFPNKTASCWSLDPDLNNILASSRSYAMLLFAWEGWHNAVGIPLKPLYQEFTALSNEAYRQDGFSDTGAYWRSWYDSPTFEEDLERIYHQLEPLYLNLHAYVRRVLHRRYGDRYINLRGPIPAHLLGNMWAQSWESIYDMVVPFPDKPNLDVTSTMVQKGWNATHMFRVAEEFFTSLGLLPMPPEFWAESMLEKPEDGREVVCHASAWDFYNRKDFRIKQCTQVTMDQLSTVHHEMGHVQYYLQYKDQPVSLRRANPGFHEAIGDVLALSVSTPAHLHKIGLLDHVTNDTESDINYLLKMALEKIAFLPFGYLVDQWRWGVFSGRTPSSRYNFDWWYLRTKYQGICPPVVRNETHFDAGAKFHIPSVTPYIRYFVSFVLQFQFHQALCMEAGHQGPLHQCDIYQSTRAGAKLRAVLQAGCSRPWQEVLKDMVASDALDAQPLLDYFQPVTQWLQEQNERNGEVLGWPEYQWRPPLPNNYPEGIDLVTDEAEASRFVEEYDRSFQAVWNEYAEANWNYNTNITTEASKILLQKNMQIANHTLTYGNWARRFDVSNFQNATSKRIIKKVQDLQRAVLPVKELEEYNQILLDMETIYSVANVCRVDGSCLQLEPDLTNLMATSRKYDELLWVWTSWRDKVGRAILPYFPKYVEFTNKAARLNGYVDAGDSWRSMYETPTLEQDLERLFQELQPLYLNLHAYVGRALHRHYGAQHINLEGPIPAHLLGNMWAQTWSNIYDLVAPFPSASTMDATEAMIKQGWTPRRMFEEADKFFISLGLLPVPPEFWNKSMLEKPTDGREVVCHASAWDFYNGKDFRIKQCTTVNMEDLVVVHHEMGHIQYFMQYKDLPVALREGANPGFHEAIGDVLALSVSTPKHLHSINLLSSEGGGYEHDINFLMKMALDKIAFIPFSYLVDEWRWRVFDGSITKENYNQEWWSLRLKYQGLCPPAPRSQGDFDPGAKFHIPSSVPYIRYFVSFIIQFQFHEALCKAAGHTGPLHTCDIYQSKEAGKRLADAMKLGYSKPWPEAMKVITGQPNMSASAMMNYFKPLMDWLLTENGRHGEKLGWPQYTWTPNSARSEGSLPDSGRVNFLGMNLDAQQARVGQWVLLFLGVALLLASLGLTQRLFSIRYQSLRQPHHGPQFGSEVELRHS
The test is described as follows: Evaluation of in vitro inhibitory activity against Angiotensin I converting enzyme. Summed up: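 Rabbit lung ACE in 300 mM NaCl, 100 mM KH2PO4 (pH 8.3). Enzyme and drug mixed, then hippurylhistidylleucine (2 mg/mL stock) added and incubated 75 min at room temperature. Stopped with 1 N NaOH, o-phthalaldehyde added for 10 min at 25 °C, acidified with HCl, OD read at 360 nm.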

Regarding `CC(C)[C@H](S)C(=O)NC1(C(=O)N[C@@H](Cc2ccc(F)cc2)C(=O)O)CCCC1`, the inhibition in test [1] came to 80%. In test [2], this compound had an IC50 of 24 nM.
As to `O=C(O)[C@H](Cc1ccc(O)cc1)NC(=O)C1(NC(=O)[C@@H](S)Cc2ccccc2)CCCC1`, the inhibition in test [1] was found to be 75%. Further, in test [2], the IC50 was 22 nM.
In test [1], `CC(C)[C@H](S)C(=O)NC(C)(C)C(=O)N[C@@H](Cc1ccc(O)cc1)C(=O)O` gave an inhibition of 81%. In test [2], this compound registered an IC50 of 15 nM.
With `CC(C)[C@H](S)C(=O)NC1(C(=O)N[C@@H](Cc2ccc(O)cc2)C(=O)O)CCCC1`, the inhibition in test [1] stood at 91%. Besides, in test [2], half-maximal inhibition (IC50) required 7 nM.
The like results for `CC(C)[C@H](S)C(=O)NC1(C(=O)N[C@@H](Cc2c[nH]c3ccccc23)C(=O)O)CCCC1` were, in that order, 92% and 10 nM.
The like results for `CC(C)[C@H](S)C(=O)NC1(C(=O)N[C@@H](Cc2cccs2)C(=O)O)CCCC1` were, in that order, 68% and 18 nM.
Take `O=C(CS)NC1(C(=O)N[C@@H](Cc2ccc(O)cc2)C(=O)O)CCCC1`: in test [1], the inhibition was found to be 15%. For the same compound, inhibition in test [2] was half-maximal at 58 nM (IC50).
With `CC(C)[C@H](S)C(=O)NC1(C(=O)N[C@@H](Cc2ccccn2)C(=O)O)CCCC1`, in test [1], the inhibition came out at 52%. The compound also registered a 50% inhibitory concentration (IC50) in test [2] of 35 nM.
With `CC(C)[C@H](S)C(=O)NC1(C(=O)N[C@@H](Cc2ccc(O)cc2)C(=O)O)CCOCC1`, in test [1], the inhibition was 27%. Further, the midpoint of inhibition in test [2], the IC50, lay at 11 nM.
In the case of `CC(C)[C@H](S)C(=O)NC1(C(=O)N[C@@H](CCc2ccccc2)C(=O)O)CCCC1`, the inhibition in test [1] is 69%. The same compound returned an IC50 in test [2] of 30 nM.
For the compound `CC(C)[C@H](S)C(=O)NC1(C(=O)N[C@@H](Cc2ccc(O)cc2)C(=O)O)Cc2ccccc2C1`, the inhibition in test [1] was determined as 59%. The compound also showed an IC50 in test [2] of 26 nM.
`CC(C)[C@H](S)C(=O)NC1(C(=O)N[C@@H](Cc2ccc(O)cc2)C(=O)O)CC1` displayed an inhibition in test [1] of 43%. For the same compound, it took 15 nM to reach half-maximal inhibition in test [2] (IC50).
In test [1], `CC(C)[C@H](S)C(=O)NC1(C(=O)N[C@@H](Cc2ccsc2)C(=O)O)CCCC1` showed an inhibition of 100%. In test [2], the IC50 was determined as 11 nM.
